The subject of one assay is NC•SL2. Put plainly: NC–RNA inhibition: ligand added to preformed NC•SL2 complex, ESI-FTMS. The class given is binding, HIV-1. Particulars: 0.35–17.5 µM ligand added to preformed complex.
The subject of another assay is NC•SL3. As to the kind of experiment: NC–RNA inhibition: ligand added to preformed NC•SL3 complex, ESI-FTMS. In kind it is binding, HIV-1. Particulars: for ligand effect on NC•SL3 complex: 0.35–17.5 µM ligand added to preformed complex.
A further assay concerns NC•SL4. Put plainly: NC–RNA inhibition: ligand added to preformed NC•SL4 complex, ESI-FTMS. In kind it is binding, HIV-1. Particulars: 0.35–17.5 µM ligand added to preformed complex. The method in brief:
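NC was expressed in E. coli BL21(DE3)-pLysE and purified non-denaturing, with two Zn2+ confirmed by MS. It was mixed equimolar with refolded hairpin (SL4 stem extended by three base pairs) for 15 min at room temperature, forming a 1:1 complex. Ligand (0.35–17.5 µM) was added to ~3.5 µM complex in 100 mM ammonium acetate pH 7.5, then read by negative-ion ESI-FTMS. IC50 at 0.5 fractional occupancy, from competition-isotherm fit, triplicate.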

The test system of a further assay is SL2. Put plainly: Multiplexed binding assay, ternary ligand mixture added to SL2, ESI-FTMS. Particulars: ternary mixture of vancomycin, mitoxantrone and neomycin B; negative control. Also on record: species or system HIV-1. Put shortly: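 SL2 hairpin (HIV-1 NL4-3 sequence), desalted in 100 mM ammonium acetate pH 7.5, heated 95°C 3 min, ice-cooled. Equimolar mix of up to three ligands added stepwise to 0.35 µM final RNA, giving 0.35–17.5 µM total ligand. Incubated 15 min at room temperature. Analysed by 2-propanol-assisted nanospray ESI-FTMS (7 T, negative ion). Species quantified from signal intensities divided by charge state.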

In the case of `CN(C)[C@@H]1C(O)=C(C(N)=O)C(=O)[C@@]2(O)C(O)=C3C(=O)c4c(O)ccc(Cl)c4[C@@](C)(O)[C@H]3C[C@@H]12` [Chlorotetracycline, chlorotetracycline], the “ligand effect on NC•SL2 complex” value in the assay with NC•SL2 is on record as “No Effect”. Also, in the assay with NC•SL3, the “ligand effect on NC•SL3 complex” value was “No Effect”. Moreover, the “ligand effect on NC•SL4 complex” value in the assay with NC•SL4 is given as “No Effect”.
Take `Cn1cc(NC(=O)c2cc(NC(=O)c3cc(NC=O)cn3C)cn2C)cc1C(=O)NCCC(=N)N` [Distamycin A, distamycin A]: in the assay with NC•SL2, the “ligand effect on NC•SL2 complex” value is “No Effect”. For the same compound, in the assay on NC•SL4, the “ligand effect on NC•SL4 complex” value is listed as “No Effect”.
For `O=C1c2c(O)ccc(O)c2C(=O)c2c(NCCNCCO)ccc(NCCNCCO)c21` [Mitoxantrone, mitoxantrone], the “ligand effect on NC•SL3 complex” value in the assay with NC•SL3 was “no detectable signs of dissociation”. In addition, the “equivalents of ligand bound to NC•SL3 complex (ternary species)” value in the assay with NC•SL3 (5-fold addition of ligand) is “up to three”.
As to `CN[C@H](CC(C)C)C(=O)N[C@H]1C(=O)N[C@@H](CC(N)=O)C(=O)N[C@H]2C(=O)N[C@H]3C(=O)N[C@H](C(=O)N[C@H](C(=O)O)c4cc(O)cc(O)c4-c4cc3ccc4O)[C@H](O)c3ccc(c(Cl)c3)Oc3cc2cc(c3O[C@@H]2O[C@H](CO)[C@@H](O)[C@H](O)[C@H]2O[C@H]2C[C@](C)(N)[C@H](O)[C@H](C)O2)Oc2ccc(cc2Cl)[C@H]1O` [vancomycin], in the assay on SL2, the “binding to SL2 in multiplexed assay” value is listed as “no binding was observed”.

Values taken from PMC1390681 (Nucleic Acids Research, 2006).
